{"data": "Published values of several laboratories", "target": "Serine/threonine-protein kinase WNK2 (WNK2, Homo sapiens, UniProt Q9Y3S1)", "note": "Lines come from different studies, so protocols differ."}
{"SMILES": "CCN(CC)CCNC(=O)c1c(C)[nH]c(/C=C2\\C(=O)Nc3ccc(F)cc32)c1C", "assay": "enzyme activity, inhibitor", "conditions": "10 µM", "measurement": "inhibition", "value": "23%"}
{"SMILES": "O=C1NC(=O)c2cc(Nc3ccc(F)cc3)c(Nc3ccc(F)cc3)cc21", "assay": "cell-free assay", "conditions": "0.5 µM", "measurement": "remaining signal", "value": "110%"}
{"SMILES": "O=C(NC[C@@H]1[C@H]2CN(C(=O)OCc3cc(C(F)(F)F)cc(C(F)(F)F)c3)C[C@@H]12)c1ccc2[nH]nnc2c1", "assay": "cell-free assay, competition with immobilised ligand", "conditions": "1 µM", "measurement": "remaining binding", "value": "84%"}
{"SMILES": "O=C(Nc1cnn(-c2csc(C(=O)NC3COC3)c2)c1)Nc1c(F)cccc1Cl", "assay": "enzyme activity, inhibitor", "conditions": "5 µM", "measurement": "remaining activity", "value": "91.9%"}
{"SMILES": "Cc1ccc(Nc2nccc(N(C)c3ccc4c(C)n(C)nc4c3)n2)cc1S(N)(=O)=O", "assay": "enzyme activity, inhibitor", "conditions": "10 µM", "measurement": "inhibition", "value": "26%"}
{"SMILES": "CN(c1nccc(-c2cnn3ncccc23)n1)C1CC1", "assay": "binding", "conditions": "1 µM", "measurement": "remaining binding", "value": "100%"}
{"SMILES": "COCCOc1nc(-c2ccc(Cl)nc2)nc2c1CN(C(=O)c1ncn3ccccc13)CC2", "assay": "cell-free assay, competition with immobilised ligand", "conditions": "0.1 µM", "measurement": "remaining binding", "value": "100%"}
{"SMILES": "CC(C)(O)[C@H]1CC[C@H](Nc2ccc3ncc(-c4cccc(C(F)(F)F)c4)n3n2)CC1", "assay": "enzyme activity, inhibitor", "conditions": "1 µM", "measurement": "remaining activity", "value": "86.2%"}
{"SMILES": "CO[C@@H](C)c1c(Nc2ccc([C@@H](N(C)C(=O)C3CCS(=O)(=O)CC3)C(F)(F)F)cc2)cnc2cc(Cl)nn12", "assay": "cell-free assay, competition with immobilised ligand", "conditions": "1 µM", "measurement": "remaining binding", "value": "100%"}
{"SMILES": "CCCS(=O)(=O)Nc1ccc(F)c(C(=O)c2c[nH]c3ncc(-c4ccc(Cl)cc4)cc23)c1F", "assay": "enzyme activity, inhibitor", "conditions": "1 µM", "measurement": "inhibition", "value": "< 10%"}
{"SMILES": "CC(C)(C)c1nc2c(s1)c1nc(N)ncc1c1ccc(NS(=O)(=O)c3c(F)cccc3F)c(F)c12", "assay": "enzyme activity, inhibitor, radiometric", "conditions": "1 µM", "measurement": "remaining activity", "value": "101%"}
{"SMILES": "CNC(=O)Nc1ccc2c(c1)[C@@]1(CC2)OC(=O)N(CC(=O)N(Cc2ccc(F)cc2)[C@@H](C)C(F)(F)F)C1=O", "assay": "cell-free assay, competition with immobilised ligand", "conditions": "1 µM", "measurement": "remaining binding", "value": "59%"}
{"SMILES": "Nc1ncnc2occ(-c3ccc(NC(=O)Nc4cc(C(F)(F)F)ccc4F)cc3)c12", "assay": "cell-free assay, inhibitor", "conditions": "20 µM", "measurement": "remaining signal", "value": "65%"}
{"SMILES": "O=C(Nc1cnn(-c2csc(C(=O)NC3COC3)c2)c1)Nc1ccccc1Cl", "assay": "enzyme activity, inhibitor", "conditions": "5 µM", "measurement": "remaining activity", "value": "96.3%"}
{"SMILES": "CCN(CC)c1ccc(C2=NNC(=O)CC2C)cc1[N+](=O)[O-] (stereo not shown)", "assay": "enzyme activity, inhibitor", "conditions": "10 µM", "measurement": "remaining activity", "value": "104%"}
{"SMILES": "O=C(Nc1cnc(Oc2ccc(F)cc2)nc1)N1CCc2ncccc2[C@@H]1c1ccc(F)cc1", "assay": "cell-free assay, competition with immobilised ligand", "conditions": "1 µM", "measurement": "remaining binding", "value": "79%"}
{"SMILES": "N#CCCc1ccc2c(c1)-c1[nH]c3ccc([N+](=O)[O-])cc3c1CC(=O)N2", "assay": "cell-free assay", "conditions": "0.5 µM", "measurement": "remaining signal", "value": "112%"}
{"SMILES": "O=C(N1CCS(=O)(=O)CC1)N1C[C@H](c2ccc(OC(F)(F)F)cc2)C[C@H](c2nc(C3CC3)no2)C1", "assay": "cell-free assay, competition with immobilised ligand", "conditions": "1 µM", "measurement": "remaining binding", "value": "73%"}
{"SMILES": "CNC(=O)c1cc(Oc2ccc(NC(=O)Nc3ccc(Cl)c(C(F)(F)F)c3)cc2)ccn1", "assay": "enzyme activity, inhibitor", "conditions": "10 µM", "measurement": "inhibition", "value": "13%"}
